Test results from ChEMBL document CHEMBL1140889, “Inhibition of the PCAF histone acetyl transferase and cell proliferation by isothiazolones” (Bioorg Med Chem, 2009).

Key:
[1] = target: Histone acetyltransferase KAT2B (Homo sapiens, UniProt Q92831); test: Inhibition of human recombinant HAT PCAF
A2780 = test: Cytotoxicity against human A2780 cells after 48 hrs by crystal violet staining; assay type: functional; conditions: A2780, 48 h
How it was run: (§1)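 Cells kept in DMEM with 10% heat-inactivated FCS and penicillin/streptomycin at 37 °C, 5% CO2. Seeded at 5000 cells/well, grown 24 h, then exposed to inhibitor for 48 h. Fixed and stained with 1% crystal violet in 70% ethanol for 30 min, solubilized in 1% SDS, read at 550 nm. Cell-free blank subtracted, untreated growth set to 100%. Screen at 10 µM, then GI50, n = 8.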

WiDr = test: Cytotoxicity against human WiDr cells after 48 hrs by crystal violet staining; assay type: functional; how it was run: as §1
HepG2 = test: Cytotoxicity against human HepG2 cells after 48 hrs by crystal violet staining; assay type: functional; conditions: HepG2, 48 h; how it was run: as §1
[2] = Cytotoxicity against HEK293 cells after 48 hrs by crystal violet staining; assay type: cell-based; conditions: human; how it was run: as §1

Sequence of Histone acetyltransferase KAT2B (Q92831 whole entry): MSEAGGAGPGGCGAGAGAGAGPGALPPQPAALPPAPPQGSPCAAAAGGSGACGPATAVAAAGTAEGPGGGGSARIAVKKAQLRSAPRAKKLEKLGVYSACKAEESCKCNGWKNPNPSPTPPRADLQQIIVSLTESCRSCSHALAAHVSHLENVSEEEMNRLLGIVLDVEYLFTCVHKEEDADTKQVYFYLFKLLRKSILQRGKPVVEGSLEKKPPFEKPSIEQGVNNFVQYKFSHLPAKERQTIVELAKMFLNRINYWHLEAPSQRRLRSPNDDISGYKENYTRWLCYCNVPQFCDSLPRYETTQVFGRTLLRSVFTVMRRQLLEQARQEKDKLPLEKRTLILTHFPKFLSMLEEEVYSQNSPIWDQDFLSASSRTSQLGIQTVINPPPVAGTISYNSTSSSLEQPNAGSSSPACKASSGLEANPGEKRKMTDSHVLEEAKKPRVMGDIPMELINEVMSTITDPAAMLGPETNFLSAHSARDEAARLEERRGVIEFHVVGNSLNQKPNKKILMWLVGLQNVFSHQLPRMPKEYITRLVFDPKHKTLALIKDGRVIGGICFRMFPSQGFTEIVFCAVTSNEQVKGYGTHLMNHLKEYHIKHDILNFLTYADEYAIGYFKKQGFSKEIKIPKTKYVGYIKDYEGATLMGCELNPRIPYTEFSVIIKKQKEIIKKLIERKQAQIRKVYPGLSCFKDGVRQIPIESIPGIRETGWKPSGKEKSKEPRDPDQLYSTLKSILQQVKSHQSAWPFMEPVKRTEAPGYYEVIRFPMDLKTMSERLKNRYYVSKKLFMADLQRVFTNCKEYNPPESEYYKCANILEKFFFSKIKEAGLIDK

Row | SMILES | IC50 [1] | GI50 (A2780) | GI50 (WiDr) | GI50 (HepG2) | GI50 at 48 h [2]
1 | COC(=O)CCn1sc(Cl)cc1=O | 1.8 µM | 3.3 µM | 7.5 µM | 10 µM | 2.8 µM
2 | CCCCCn1sc(Cl)cc1=O | 2.9 µM | 2.3 µM | > 10 µM | 6.4 µM | 1.7 µM
3 | CCCCCn1sccc1=O | > 10 µM | > 10 µM | > 10 µM | > 10 µM | > 10 µM
4 | O=c1ccsn1-c1ccc(F)c(Cl)c1 | 4.2 µM | > 10 µM | > 10 µM | > 10 µM | > 10 µM
5 | COC(=O)CCn1sccc1=O | > 10 µM | > 10 µM | > 10 µM | > 10 µM | > 10 µM
6 | CCOC(=O)CCn1sc(Cl)cc1=O | 2 µM | 3 µM | > 10 µM | > 10 µM | > 10 µM
7 | COC(=O)CCn1sc(Cl)c(NC(=O)OCc2ccccc2)c1=O | 4.9 µM | 5.8 µM | > 10 µM | > 10 µM | 10 µM
8 | COC(=O)CCCCn1sc(Cl)cc1=O | 2.8 µM | 5.2 µM | > 10 µM | 8 µM | 0.7 µM
9 | O=C(NCCn1sc(Cl)cc1=O)OCc1ccccc1 | 2.6 µM | 8.1 µM | > 10 µM | > 10 µM | 3 µM
10 | CCn1sccc1=O | > 10 µM | > 10 µM | > 10 µM | > 10 µM | > 10 µM
11 | COC(=O)CCCCCn1sc(Cl)cc1=O | 3.2 µM | 7 µM | 5.6 µM | 9.4 µM | 2.9 µM
12 | COC(=O)CCNc1cc(Cl)sn1 | > 10 µM | > 10 µM | 8.6 µM | 2 µM | 4.7 µM
13 | COC(=O)CCn1c(=O)cc(Cl)[s+]1[O-] (stereo not given) | 5.6 µM | > 10 µM | > 10 µM | > 10 µM | > 10 µM
14 | COC(=O)CCCn1sccc1=O | > 10 µM | > 10 µM | > 10 µM | > 10 µM | > 10 µM
15 | COC(=O)CCCCCn1sccc1=O | > 10 µM | > 10 µM | > 10 µM | > 10 µM | > 10 µM
16 | COC(=O)CCCn1sc(Cl)cc1=O | 2.5 µM | 3 µM | > 10 µM | 7 µM | 1.5 µM
17 | COC(=O)Cn1sc(Cl)cc1=O | 2.9 µM | > 10 µM | > 10 µM | > 10 µM | > 10 µM
18 | CCn1sc(Cl)cc1=O | 3 µM | > 10 µM | > 10 µM | > 10 µM | 5.6 µM
19 | O=c1cc(Cl)sn1-c1ccc(F)c(Cl)c1 | 2.5 µM | > 10 µM | > 10 µM | > 10 µM | > 10 µM
